Measured values of several laboratories.
Lines come from different studies, so protocols differ.
Target: Mitogen-activated protein kinase kinase kinase 5 (MAP3K5, Homo sapiens, UniProt Q99683)
One construct used (Q99683 1-1374): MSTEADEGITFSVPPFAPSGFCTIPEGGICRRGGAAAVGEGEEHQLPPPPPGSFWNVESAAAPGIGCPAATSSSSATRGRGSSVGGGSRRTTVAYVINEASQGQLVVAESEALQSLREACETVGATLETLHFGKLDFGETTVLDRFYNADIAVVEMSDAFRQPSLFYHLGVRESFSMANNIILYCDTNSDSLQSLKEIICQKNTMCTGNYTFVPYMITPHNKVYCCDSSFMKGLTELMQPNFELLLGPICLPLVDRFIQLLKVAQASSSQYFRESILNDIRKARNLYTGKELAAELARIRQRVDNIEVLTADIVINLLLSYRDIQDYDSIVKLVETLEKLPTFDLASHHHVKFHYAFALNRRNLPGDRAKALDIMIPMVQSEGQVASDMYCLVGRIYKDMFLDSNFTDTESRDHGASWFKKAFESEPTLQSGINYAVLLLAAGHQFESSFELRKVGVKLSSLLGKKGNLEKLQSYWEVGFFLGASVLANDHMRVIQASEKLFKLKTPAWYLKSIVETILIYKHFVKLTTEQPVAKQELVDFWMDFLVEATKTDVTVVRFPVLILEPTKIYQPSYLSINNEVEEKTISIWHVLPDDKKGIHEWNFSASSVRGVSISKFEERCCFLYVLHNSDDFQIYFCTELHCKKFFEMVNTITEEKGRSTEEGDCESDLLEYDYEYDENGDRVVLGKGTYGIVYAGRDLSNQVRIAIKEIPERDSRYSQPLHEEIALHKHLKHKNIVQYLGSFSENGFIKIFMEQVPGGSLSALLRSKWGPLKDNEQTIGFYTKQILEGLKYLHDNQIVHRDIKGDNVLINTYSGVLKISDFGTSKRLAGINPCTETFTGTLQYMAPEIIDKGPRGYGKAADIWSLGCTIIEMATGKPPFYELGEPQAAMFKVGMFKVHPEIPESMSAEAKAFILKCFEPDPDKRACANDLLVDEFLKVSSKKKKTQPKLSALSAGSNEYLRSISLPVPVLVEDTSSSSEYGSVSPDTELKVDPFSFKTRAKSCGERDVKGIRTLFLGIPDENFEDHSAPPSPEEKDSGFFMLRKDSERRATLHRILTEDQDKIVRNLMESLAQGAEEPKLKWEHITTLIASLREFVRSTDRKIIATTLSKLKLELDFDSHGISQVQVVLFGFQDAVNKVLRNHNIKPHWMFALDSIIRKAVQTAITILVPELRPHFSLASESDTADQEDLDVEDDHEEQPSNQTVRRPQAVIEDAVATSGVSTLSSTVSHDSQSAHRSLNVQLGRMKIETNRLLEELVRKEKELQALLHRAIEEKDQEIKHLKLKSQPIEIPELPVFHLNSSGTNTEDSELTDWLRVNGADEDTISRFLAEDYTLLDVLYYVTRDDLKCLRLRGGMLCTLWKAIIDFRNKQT

Cn1cncc1[C@@](O)(COc1ccc(C#N)cc1-c1ccc(OC(F)(F)F)cc1)c1ccc(C#N)cc1 gave a remaining binding of 91% (cell-free assay; competition with immobilised ligand; 1 µM).
Cn1cc(-c2cc(F)cc(N3CCn4c(cc5c4CCCC5)C3=O)c2CO)cc(Nc2ccc(N3CCN(C4COC4)CC3)cn2)c1=O gave an inhibition of 2% (enzyme activity; inhibitor; 0.1 µM).
The remaining binding of Nc1ncc(-c2nc(N3CCOCC3)nc(N3CCOCC3)n2)c(C(F)F)n1 is reported as 92% (binding; competition with immobilised ligand; 10 µM).
Cn1cc(-c2cccc(N3CCc4c(sc5c4CC(C)(C)C5)C3=O)c2CO)cc(Nc2ccncn2)c1=O gave an inhibition of 14% (enzyme activity; inhibitor; 1 µM).
Cc1nn(C)cc1-c1nc2c(N3CCN(Cc4ccc(Cl)cc4)CC3)c(Cl)cnc2[nH]1 has a remaining binding of 100% (binding; competition with immobilised ligand; 1 µM).
For COc1ncccc1-c1cnn2ccc(N3CCN(C(=O)OC(C)C)CC3)nc12, the remaining binding was 73% (binding; competition with immobilised ligand; 1 µM).
With O=c1[nH]c2ccccc2n1C1CCN(Cc2ccc(-c3[nH]c4cc5ncnc5cc4nc3-c3ccccc3)cc2)CC1 the remaining signal was 93.8% (cell-free assay; 0.5 µM).
The inhibition of COc1cc(Nc2ncc(F)c(Nc3ccc4c(n3)NC(=O)C(C)(C)O4)n2)cc(OC)c1OC is reported as 0% (binding; competition with immobilised ligand; 10 µM).
For N#CC1(c2ccccn2)CCN(Cc2cc(C(=O)O)c(=O)n3ccccc23)CC1, the remaining binding was 75% (cell-free assay; competition with immobilised ligand; 1 µM).
CC(C)(C)c1cc(C=C(C#N)C#N)cc(Br)c1O has a remaining activity of 100% (enzyme activity; inhibitor; 0.5 µM).
